{
  "source": "ChEMBL document CHEMBL3826951",
  "about": "“Discovery of Benzocycloalkane Derivatives Efficiently Blocking Bacterial Virulence for the Treatment of Methicillin-Resistant S. aureus (MRSA) Infections by Targeting Diapophytoene Desaturase (CrtN)” (J Med Chem, 2016)",
  "key": {"[1]": {"experiment": "Aqueous solubility of the compound in water after 24 hrs by HPLC method", "assay_type": "physicochemical", "summary_of_the_method": "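Excess solid stirred in pure water for 24 h, then filtered. Filtrate analysed by HPLC (10 µL injection). Concentration read against a calibration curve of peak area versus concentration, built from methanol solutions at 50–800 µg/mL.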"}, "[2]": {"target": "T1, 4,4'-diapophytoene desaturase (4,4'-diaponeurosporene-forming) (Staphylococcus aureus (strain Newman), UniProt O07855)", "T1 sequence (O07855 whole entry)": "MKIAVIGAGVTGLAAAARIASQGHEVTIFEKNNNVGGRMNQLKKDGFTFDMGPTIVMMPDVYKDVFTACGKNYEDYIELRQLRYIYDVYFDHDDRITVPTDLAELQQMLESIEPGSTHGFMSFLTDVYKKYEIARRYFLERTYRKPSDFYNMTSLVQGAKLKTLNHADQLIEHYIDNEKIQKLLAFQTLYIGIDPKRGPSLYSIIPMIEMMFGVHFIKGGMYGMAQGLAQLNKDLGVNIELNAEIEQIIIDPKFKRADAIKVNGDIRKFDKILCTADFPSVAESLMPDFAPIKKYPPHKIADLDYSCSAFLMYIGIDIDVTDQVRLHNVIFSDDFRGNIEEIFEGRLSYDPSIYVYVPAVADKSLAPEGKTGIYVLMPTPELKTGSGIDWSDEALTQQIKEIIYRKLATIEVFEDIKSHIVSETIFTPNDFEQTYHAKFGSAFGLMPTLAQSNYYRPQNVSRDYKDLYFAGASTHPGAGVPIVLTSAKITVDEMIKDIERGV", "experiment": "Inhibition of diapophytoene desaturase in Staphylococcus aureus Newman assessed as reduction in staphyloxanthin pigment formation after 48 hrs by spectrophotometry", "set-up": "species or system Staphylococcus aureus subsp. aureus str. Newman"}, "[3]": {"target": "T1, 4,4'-diapophytoene desaturase (4,4'-diaponeurosporene-forming)", "experiment": "Inhibition of 6x-His-tagged Staphylococcus aureus diapophytoene desaturase expressed in Escherichia coli BL21 (DE3) using diapophytoene substrate after overnight incubation"}, "Trichophyton rubrum": {"test_system": "Trichophyton rubrum", "experiment": "Antifungal activity against naftifine-sensitive Trichophyton rubrum after 7 days by serial dilution method", "assay_type": "functional", "summary_of_the_method": "(§1)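 Broth serial dilution in 96-well plates per NCCLS recommendations. Medium: RPMI 1640 buffered with 0.165 M MOPS. Fungi were ATCC strains or clinical isolates.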"}, "[4]": {"test_system": "Trichophyton mentagrophytes", "experiment": "Antifungal activity against naftifine-sensitive Trichophyton mentagrophytes after 7 days by serial dilution method", "assay_type": "functional", "summary_of_the_method": "as §1"}, "Trichophyton verrucosum": {"test_system": "Trichophyton verrucosum", "experiment": "Antifungal activity against naftifine-sensitive Trichophyton verrucosum after 7 days by serial dilution method", "assay_type": "functional", "summary_of_the_method": "as §1"}, "Nannizzia gypsea": {"test_system": "Nannizzia gypsea", "experiment": "Antifungal activity against naftifine-sensitive Microsporum gypseum after 7 days by serial dilution method", "assay_type": "functional", "summary_of_the_method": "as §1"}},
  "data": [
    {"smiles": "CN(C/C=C/c1ccc(Br)cc1)Cc1ccc2c(c1)CCCCC2.Cl", "values": [
      {"measurement": "solubility at 24 h", "setting": "[1]", "result": 570, "unit": "µg/mL"},
      {"measurement": "IC50", "setting": "[2]", "result": 7.8, "unit": "nM"},
      {"measurement": "IC50", "setting": "[3]", "result": 410, "unit": "nM"}
    ]},
    {"smiles": "CN(C/C=C/c1ccccc1)Cc1cccc2c1CCC2", "values": [
      {"measurement": "IC50", "setting": "[2]", "result": "> 2500", "unit": "nM"}
    ]},
    {"smiles": "CN(C/C=C/c1ccccc1)Cc1cccc2c1CCCCC2", "values": [
      {"measurement": "IC50", "setting": "[2]", "result": "> 10000", "unit": "nM"}
    ]},
    {"smiles": "CN(C/C=C/c1ccc(C(F)(F)F)cc1)Cc1ccc2c(c1)CCCC2.Cl", "values": [
      {"measurement": "solubility at 24 h", "setting": "[1]", "result": 690, "unit": "µg/mL"},
      {"measurement": "IC50", "setting": "[2]", "result": 1.9, "unit": "nM"},
      {"measurement": "IC50", "setting": "[3]", "result": 500, "unit": "nM"}
    ]},
    {"smiles": "C[C@@H](c1ncncc1F)[C@](O)(Cn1cncn1)c1ccc(F)cc1F", "note": "[VORICONAZOLE]", "values": [
      {"measurement": "MIC=<80", "setting": "Trichophyton rubrum", "result": 0.03125, "unit": "µg/mL"},
      {"measurement": "MIC=<80", "setting": "[4]", "result": 0.03125, "unit": "µg/mL"},
      {"measurement": "MIC=<80", "setting": "Trichophyton verrucosum", "result": 0.03125, "unit": "µg/mL"},
      {"measurement": "MIC=<80", "setting": "Nannizzia gypsea", "result": 0.25, "unit": "µg/mL"}
    ]},
    {"smiles": "CN(C/C=C/c1ccc(Cl)cc1)Cc1ccc2c(c1)CCCCC2", "values": [
      {"measurement": "IC50", "setting": "[2]", "result": 8.8, "unit": "nM"}
    ]},
    {"smiles": "CN(C/C=C/c1ccccc1)Cc1cccc2c1CCCC2", "values": [
      {"measurement": "IC50", "setting": "[2]", "result": "> 1000", "unit": "nM"}
    ]},
    {"smiles": "CN(C/C=C/c1ccccc1[N+](=O)[O-])Cc1ccc2c(c1)CCCCC2", "values": [
      {"measurement": "IC50", "setting": "[2]", "result": "> 5000", "unit": "nM"}
    ]},
    {"smiles": "CN(C/C=C/C1CCCCC1)Cc1ccc2c(c1)CCCCC2", "values": [
      {"measurement": "IC50", "setting": "[2]", "result": "> 10000", "unit": "nM"}
    ]},
    {"smiles": "COc1ccc(/C=C/CN(C)Cc2ccc3c(c2)CCCC3)cc1", "values": [
      {"measurement": "IC50", "setting": "[2]", "result": 12.2, "unit": "nM"}
    ]},
    {"smiles": "C(=C\\c1ccccc1)/CNCc1ccc2c(c1)CCCCC2", "values": [
      {"measurement": "IC50", "setting": "[2]", "result": "> 10000", "unit": "nM"}
    ]},
    {"smiles": "CC(C)N(C/C=C/c1ccccc1)Cc1ccc2c(c1)CCCCC2", "values": [
      {"measurement": "IC50", "setting": "[2]", "result": "> 10000", "unit": "nM"}
    ]},
    {"smiles": "CN(C/C=C/c1ccccc1F)Cc1ccc2c(c1)CCCCC2", "values": [
      {"measurement": "IC50", "setting": "[2]", "result": 246, "unit": "nM"}
    ]},
    {"smiles": "Cc1ccc(/C=C/CN(C)Cc2ccc3c(c2)CCCCC3)cc1", "values": [
      {"measurement": "IC50", "setting": "[2]", "result": 31, "unit": "nM"}
    ]},
    {"smiles": "CC(=O)N1CCN(c2ccc(OCC3COC(Cn4ccnc4)(c4ccc(Cl)cc4Cl)O3)cc2)CC1", "note": "(stereo not given) [KETOCONAZOLE]", "values": [
      {"measurement": "MIC=<80", "setting": "Trichophyton rubrum", "result": 0.5, "unit": "µg/mL"},
      {"measurement": "MIC=<80", "setting": "[4]", "result": 0.0625, "unit": "µg/mL"},
      {"measurement": "MIC=<80", "setting": "Trichophyton verrucosum", "result": 0.0625, "unit": "µg/mL"},
      {"measurement": "MIC=<80", "setting": "Nannizzia gypsea", "result": 2, "unit": "µg/mL"}
    ]},
    {"smiles": "CN(C/C=C/c1ccccc1)Cc1ccc2c(c1)CCC2", "values": [
      {"measurement": "IC50", "setting": "[2]", "result": 808, "unit": "nM"}
    ]},
    {"smiles": "C/C(=C\\c1ccccc1)CN(C)Cc1ccc2c(c1)CCCCC2", "values": [
      {"measurement": "IC50", "setting": "[2]", "result": "> 10000", "unit": "nM"}
    ]},
    {"smiles": "CN(C/C=C/c1ccc(Br)cc1)Cc1ccc2c(c1)CCCC2.Cl", "values": [
      {"measurement": "solubility at 24 h", "setting": "[1]", "result": 2100, "unit": "µg/mL"},
      {"measurement": "IC50", "setting": "[2]", "result": 1.3, "unit": "nM"},
      {"measurement": "IC50", "setting": "[3]", "result": 450, "unit": "nM"}
    ]},
    {"smiles": "CN(C/C=C/c1ccccc1)Cc1ccc2c(c1)CCCCC2", "values": [
      {"measurement": "IC50", "setting": "[2]", "result": 202, "unit": "nM"}
    ]},
    {"smiles": "OC(Cn1cncn1)(Cn1cncn1)c1ccc(F)cc1F", "note": "[FLUCONAZOLE]", "values": [
      {"measurement": "MIC=<80", "setting": "Trichophyton rubrum", "result": 1, "unit": "µg/mL"},
      {"measurement": "MIC=<80", "setting": "[4]", "result": 2, "unit": "µg/mL"},
      {"measurement": "MIC=<80", "setting": "Trichophyton verrucosum", "result": 2, "unit": "µg/mL"},
      {"measurement": "MIC=<80", "setting": "Nannizzia gypsea", "result": 8, "unit": "µg/mL"}
    ]}
  ]
}
